In ChEMBL document CHEMBL5104225, “Synthesis and structure-activity relationship studies of N-terminal analogues of the lipopeptide antibiotics brevicidine and laterocidine” (RSC Med Chem, 2022):
Values after ≈ are worked out from the molar mass of the structure shown. Bridge positions count the residues as written; N and C are the ends. Square brackets hold non-standard residues; d marks the D form. Peptide text beside a SMILES is read from it. * marks the point of attachment. ξ: configuration not given here. Hexanoyl(4ξ-Me) = CCC(C)CCC(=O)*; Decanoyl = CCCCCCCCCC(=O)*; dOrn = NCCC[C@@H](N)C(=O)O; Orn = NCCC[C@H](N)C(=O)O; Hexanoyl = CCCCCC(=O)*; Butyryl = CCCC(=O)*

How the values were obtained:
Erythrocyte = experiment: Hemolytic activity in sheep red blood cell assessed as hemolysis at 64 ug/ml incubated for 1 hrs relative to control; type: toxicity, cell-based, Ovis aries; settings: at 64 µg/mL
Outline: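 Defibrinated sheep erythrocytes were washed five times in PBS with 0.002% Tween20 and normalized so the positive control read 2.5–3.0 at 415 nm. Cells were mixed with peptide at 64 µg/mL and held 1 h at 37 °C, shaking 500 rpm, then centrifuged. Supernatant A415 was background-corrected against buffer and expressed as % of 0.1% Triton X-100. Run in triplicate.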

Escherichia coli [1] = experiment: Antibacterial activity against Escherichia coli ATCC 25922 assessed as inhibition of bacterial growth incubated for 18 hrs by CLSI protocol based method; type: functional
Outline: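 Broth microdilution MIC. Strain streaked from glycerol stock on sheep blood agar (16 h, 37 °C); a colony was grown in TSB at 37 °C, 220 rpm, to OD600 about 0.5. Cells were diluted in MHB to 2×10^5 CFU/mL and added 1:1 to serial dilutions in MHB in polypropylene plates.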

Escherichia coli [2] = experiment: Antibacterial activity against colistin-resistant Escherichia coli ATCC 25922 carrying MCR-1 gene assessed as inhibition of bacterial growth incubated for 18 hrs by CLSI protocol based method; type: functional
Outline: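 Broth microdilution MIC. MCR-1 strain grown from glycerol stock in TSB with kanamycin (16 h, 37 °C, 220 rpm), diluted 100-fold in the same medium and grown to OD600 about 0.5. Cells were diluted in MHB to 2×10^5 CFU/mL and added 1:1 to serial dilutions in MHB. Incubated 18 h, 37 °C, 600 rpm; visual lowest no-growth concentration; three technical replicates.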

Klebsiella pneumoniae = experiment: Antibacterial activity against Klebsiella pneumoniae ATCC 13883 assessed as inhibition of bacterial growth incubated for 18 hrs by CLSI protocol based method; type: functional
Outline: (§1)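 Single colonies from blood agar (16 h, 37 °C) grown in TSB at 37 °C, 220 rpm to OD600 ~0.5, then diluted in MHB to 2×10^5 CFU/mL. Mixed with serial MHB dilutions of DMSO stocks in polypropylene plates, sealed, and incubated 18 h at 37 °C, 600 rpm. MIC was taken as the lowest concentration with no visible growth; three technical replicates.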

Acinetobacter baumannii = experiment: Antibacterial activity against Acinetobacter baumannii ATCC 17961 assessed as inhibition of bacterial growth incubated for 18 hrs by CLSI protocol based method; type: functional; outline: as §1
Pseudomonas aeruginosa = experiment: Antibacterial activity against Pseudomonas aeruginosa PAO1 assessed as inhibition of bacterial growth incubated for 18 hrs by CLSI protocol based method; type: functional; outline: as §1
Staphylococcus aureus = experiment: Antibacterial activity against Staphylococcus aureus USA300 assessed as inhibition of bacterial growth incubated for 18 hrs by CLSI protocol based method; type: functional; outline: as §1

Compound: COLISTIN
- Activity (Erythrocyte): < 0.1%

Compound: CCCC(=O)N[C@H](CO)C(=O)N[C@H](Cc1ccc(O)cc1)C(=O)N[C@H](Cc1c[nH]c2ccccc12)C(=O)N[C@H](CCCN)C(=O)N[C@@H](CCCN)C(=O)NCC(=O)N[C@H](CCCN)C(=O)N[C@@H](Cc1c[nH]c2ccccc12)C(=O)N[C@@H]1C(=O)N[C@@H]([C@@H](C)CC)C(=O)N[C@@H](CC(N)=O)C(=O)NCC(=O)NCC(=O)O[C@@H]1C (Butyryl-[dS][dY][dW][dOrn][Orn]G[dOrn]WTINGG; ester 9-C)
- MIC (Escherichia coli [1]): 16 µg/mL (≈ 10.4 µM)
- MIC (Escherichia coli [2]): 32 µg/mL (≈ 20.9 µM)
- MIC (Klebsiella pneumoniae): 32 µg/mL (≈ 20.9 µM)
- MIC (Acinetobacter baumannii): > 32 µg/mL
- MIC (Pseudomonas aeruginosa): 8 µg/mL (≈ 5.21 µM)
- MIC (Staphylococcus aureus): > 32 µg/mL

Compound: CCCCCCCCCC(=O)N[C@H](CO)C(=O)N[C@H](Cc1ccc(O)cc1)C(=O)N[C@H](Cc1c[nH]c2ccccc12)C(=O)N[C@H](CCCN)C(=O)N[C@@H](CCCN)C(=O)NCC(=O)N[C@H](CCCN)C(=O)N[C@@H](Cc1c[nH]c2ccccc12)C(=O)N[C@@H]1C(=O)N[C@@H]([C@@H](C)CC)C(=O)N[C@@H](CC(N)=O)C(=O)NCC(=O)NCC(=O)O[C@@H]1C (Decanoyl-[dS][dY][dW][dOrn][Orn]G[dOrn]WTINGG; ester 9-C)
- MIC (Escherichia coli [1]): 2 µg/mL (≈ 1.24 µM)
- MIC (Escherichia coli [2]): 2 µg/mL (≈ 1.24 µM)
- MIC (Klebsiella pneumoniae): 2 µg/mL (≈ 1.24 µM)
- MIC (Acinetobacter baumannii): 2 µg/mL (≈ 1.24 µM)
- MIC (Pseudomonas aeruginosa): 2 µg/mL (≈ 1.24 µM)
- MIC (Staphylococcus aureus): > 32 µg/mL

Compound: CCCCCC(=O)N[C@H](CO)C(=O)N[C@H](Cc1ccc(O)cc1)C(=O)N[C@H](Cc1c[nH]c2ccccc12)C(=O)N[C@H](CCCN)C(=O)N[C@@H](CCCN)C(=O)NCC(=O)N[C@H](CCCN)C(=O)N[C@@H](Cc1c[nH]c2ccccc12)C(=O)N[C@@H]1C(=O)N[C@@H]([C@@H](C)CC)C(=O)N[C@@H](CC(N)=O)C(=O)NCC(=O)NCC(=O)O[C@@H]1C (Hexanoyl-[dS][dY][dW][dOrn][Orn]G[dOrn]WTINGG; ester 9-C)
- MIC (Escherichia coli [1]): 4 µg/mL (≈ 2.56 µM)
- MIC (Escherichia coli [2]): 8 µg/mL (≈ 5.12 µM)
- MIC (Klebsiella pneumoniae): 8 µg/mL (≈ 5.12 µM)
- MIC (Acinetobacter baumannii): 16 µg/mL (≈ 10.2 µM)
- MIC (Pseudomonas aeruginosa): 4 µg/mL (≈ 2.56 µM)
- MIC (Staphylococcus aureus): > 32 µg/mL

Compound: CCC(C)CCC(=O)N[C@H](CC(N)=O)C(=O)N[C@H](Cc1ccc(O)cc1)C(=O)N[C@H](Cc1c[nH]c2ccccc12)C(=O)N[C@H](CCCN)C(=O)N[C@@H](CCCN)C(=O)NCC(=O)N[C@H](CCCN)C(=O)N[C@@H](Cc1c[nH]c2ccccc12)C(=O)N[C@@H]1C(=O)N[C@@H]([C@@H](C)CC)C(=O)NCC(=O)N[C@@H](CO)C(=O)O[C@@H]1C (some centres not stated) ({Hexanoyl(4ξ-Me)}-[dN][dY][dW][dOrn][Orn]G[dOrn]WTIGS; ester 9-C)
- MIC (Escherichia coli [1]): 4 µg/mL (≈ 2.63 µM)
- MIC (Escherichia coli [2]): 4 µg/mL (≈ 2.63 µM)
- MIC (Klebsiella pneumoniae): 2 µg/mL (≈ 1.32 µM)
- MIC (Acinetobacter baumannii): 4 µg/mL (≈ 2.63 µM)
- MIC (Pseudomonas aeruginosa): 8 µg/mL (≈ 5.26 µM)
- MIC (Staphylococcus aureus): > 32 µg/mL

Compound: CCCCCCCCCC(=O)N[C@H](CC(N)=O)C(=O)N[C@H](Cc1ccc(O)cc1)C(=O)N[C@H](Cc1c[nH]c2ccccc12)C(=O)N[C@H](CCCN)C(=O)N[C@@H](CCCN)C(=O)NCC(=O)N[C@H](CCCN)C(=O)N[C@@H](Cc1c[nH]c2ccccc12)C(=O)N[C@@H]1C(=O)N[C@@H]([C@@H](C)CC)C(=O)NCC(=O)N[C@@H](CO)C(=O)O[C@@H]1C (Decanoyl-[dN][dY][dW][dOrn][Orn]G[dOrn]WTIGS; ester 9-C)
- MIC (Escherichia coli [1]): 4 µg/mL (≈ 2.56 µM)
- MIC (Escherichia coli [2]): 4 µg/mL (≈ 2.56 µM)
- MIC (Klebsiella pneumoniae): 4 µg/mL (≈ 2.56 µM)
- MIC (Acinetobacter baumannii): 4 µg/mL (≈ 2.56 µM)
- MIC (Pseudomonas aeruginosa): 8 µg/mL (≈ 5.12 µM)
- MIC (Staphylococcus aureus): 32 µg/mL (≈ 20.5 µM)

Compound: CCCCCC(=O)N[C@H](CC(N)=O)C(=O)N[C@H](Cc1ccc(O)cc1)C(=O)N[C@H](Cc1c[nH]c2ccccc12)C(=O)N[C@H](CCCN)C(=O)N[C@@H](CCCN)C(=O)NCC(=O)N[C@H](CCCN)C(=O)N[C@@H](Cc1c[nH]c2ccccc12)C(=O)N[C@@H]1C(=O)N[C@@H]([C@@H](C)CC)C(=O)NCC(=O)N[C@@H](CO)C(=O)O[C@@H]1C (Hexanoyl-[dN][dY][dW][dOrn][Orn]G[dOrn]WTIGS; ester 9-C)
- MIC (Escherichia coli [1]): 8 µg/mL (≈ 5.31 µM)
- MIC (Escherichia coli [2]): 8 µg/mL (≈ 5.31 µM)
- MIC (Klebsiella pneumoniae): 4 µg/mL (≈ 2.66 µM)
- MIC (Acinetobacter baumannii): 16 µg/mL (≈ 10.6 µM)
- MIC (Pseudomonas aeruginosa): > 32 µg/mL
- MIC (Staphylococcus aureus): > 32 µg/mL
